This is an account of results in ChEMBL document CHEMBL1944603, “An efficient synthesis of highly functionalized novel chromeno[4,3-b]pyrroles and indolizino[6,7-b]indoles as potent antimicrobial and antioxidant agents” (2012).

Common to all, as to type: functional
Experiment [1] concerns Radical scavenging activity. Nature of the experiment: Antioxidant activity assessed as DPPH free radical scavenging activity at 500 ug by spectrophotometer. The essentials: (§1)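 DPPH radical scavenging measured spectrophotometrically by Blois's method at 50, 500 and 1000 µg. Absorbance read at 517 nm. Percent scavenging is the absorbance decrease at 517 nm relative to the absorbance of DPPH solution without test compound. L-ascorbic acid as standard.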
For orientation: Loss of DPPH colour is used to gauge radical scavenging.

Experiment [2] has as its system Bacillus subtilis. The experiment is described as follows: Antimicrobial activity against Bacillus subtilis at 25 ug/ml by agar diffusion assay. The essentials:
(§2)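 Agar diffusion assay in duplicate against the human bacterial pathogens; tetracycline as reference control.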
A general note: Agar diffusion results depend on both activity and mobility in agar.

The subject of experiment [3] is Klebsiella pneumoniae. Nature of the experiment: Antimicrobial activity against Klebsiella pneumoniae at 25 ug/ml by agar diffusion assay. The essentials:
as §2

For experiment [4], the system named is Bacillus subtilis. The experiment is described as follows: Antimicrobial activity against Bacillus subtilis at 75 ug/ml by agar diffusion assay. The essentials: as §2
Experiment [5] deals with Bacillus subtilis. The experiment is described as follows: Antimicrobial activity against Bacillus subtilis at 50 ug/ml by agar diffusion assay. A digest of the protocol: as §2
Experiment [6] deals with Pseudomonas aeruginosa. Nature of the experiment: Antimicrobial activity against Pseudomonas aeruginosa at 50 ug/ml by agar diffusion assay. The essentials: as §2
In experiment [7] the test system is Pseudomonas aeruginosa. Nature of the experiment: Antimicrobial activity against Pseudomonas aeruginosa at 100 ug/ml by agar diffusion assay. A digest of the protocol:
as §2

In experiment [8] the test system is Bacillus subtilis. Nature of the experiment: Antimicrobial activity against Bacillus subtilis at 100 ug/ml by agar diffusion assay. A digest of the protocol: as §2
For experiment [9], the system named is Radical scavenging activity. Nature of the experiment: Antioxidant activity assessed as DPPH free radical scavenging activity at 50 ug by spectrophotometer. The essentials: as §1
The test system of experiment [10] is Radical scavenging activity. The experiment is described as follows: Antioxidant activity assessed as DPPH free radical scavenging activity at 1000 ug by spectrophotometer. A digest of the protocol:
as §1

Experiment [11] deals with Staphylococcus aureus. Nature of the experiment: Antimicrobial activity against Staphylococcus aureus at 25 ug/ml by agar diffusion assay. The essentials:
as §2

The test system of experiment [12] is Staphylococcus aureus. Nature of the experiment: Antimicrobial activity against Staphylococcus aureus at 50 ug/ml by agar diffusion assay. A digest of the protocol: as §2
The subject of experiment [13] is Macrophomina phaseolina. The experiment is described as follows: Antifungal activity against Macrophomina phaseolina. A digest of the protocol: (§3)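 Agar diffusion assay in duplicate against the plant fungal pathogens; read-out as minimum inhibitory concentration (MIC); carbendazim as reference control.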
Experiment [14] relates to Klebsiella pneumoniae. The experiment is described as follows: Antimicrobial activity against Klebsiella pneumoniae at 50 ug/ml by agar diffusion assay. The essentials: as §2
Experiment [15] concerns Klebsiella pneumoniae. The experiment is described as follows: Antimicrobial activity against Klebsiella pneumoniae at 75 ug/ml by agar diffusion assay. The essentials: as §2
Experiment [16] relates to Pseudomonas aeruginosa. The experiment is described as follows: Antimicrobial activity against Pseudomonas aeruginosa at 25 ug/ml by agar diffusion assay. A digest of the protocol: as §2
Experiment [17] has as its system Klebsiella pneumoniae. The experiment is described as follows: Antimicrobial activity against Klebsiella pneumoniae at 100 ug/ml by agar diffusion assay. The essentials: as §2
For experiment [18], the system named is Fusarium oxysporum. The experiment is described as follows: Antifungal activity against Fusarium oxysporum. The essentials:
as §3

Experiment [19] concerns Staphylococcus aureus. The experiment is described as follows: Antimicrobial activity against Staphylococcus aureus at 100 ug/ml by agar diffusion assay. A digest of the protocol: as §2
Experiment [20] relates to Staphylococcus aureus. Nature of the experiment: Antimicrobial activity against Staphylococcus aureus at 75 ug/ml by agar diffusion assay. A digest of the protocol:
as §2

Experiment [21] deals with Pseudomonas aeruginosa. Nature of the experiment: Antimicrobial activity against Pseudomonas aeruginosa at 75 ug/ml by agar diffusion assay. A digest of the protocol: as §2

Molecules are shown by their SMILES. In brackets after ≈: the same amount, converted by molar mass.

As a reminder, the MIC is the lowest concentration found to suppress growth. Read a low MIC as inhibition by little substance. In the case of `COC(=O)[C@@]1(Cc2c[nH]c3ccccc23)C[C@H]2COc3ccc4ccccc4c3[C@H]2N1`, the Activity worked out at 52% in experiment [1], 33% in experiment [9] and 66% in experiment [10]. The inhibition zone (IZ) in experiment [2] is 10 mm; in experiment [3], 10 mm; in experiment [4], 19 mm; in experiment [5], 15 mm; in experiment [6] it was 14 mm; in experiment [7] it was 21 mm. The inhibition zone (IZ) in experiment [8] stood at 24 mm; in [11], 9 mm; in experiment [12] it was 13 mm; in experiment [14], 14 mm; in experiment [15], 20 mm; in [16], 9 mm. For the same compound, the inhibition zone (IZ) in experiment [17] is 23 mm; in experiment [19], 24 mm; in [20], 18 mm; in experiment [21] it was 20 mm. In addition, the MIC in experiment [13] was found to be 60 µg/mL (≈ 145 µM); in [18] it was 85 µg/mL (≈ 206 µM).
For the compound `COC(=O)[C@]12Cc3c([nH]c4ccccc34)[C@@H](c3cccc([N+](=O)[O-])c3)N1[C@@H]1c3c(ccc4ccccc34)OC[C@@H]1C2`, the results for the Activity in experiment [1], in experiment [9] and in experiment [10] were 53%, 30% and 67%, respectively. For the same compound, the inhibition zone (IZ) in [2] came to 12 mm; in [3], 13 mm; in experiment [4] it was 24 mm; in [5] it was 19 mm; in experiment [6], 20 mm; in experiment [7], 30 mm. Further, the inhibition zone (IZ) worked out at 29 mm in experiment [8]; 19 mm in experiment [11]; 20 mm in experiment [12]; 18 mm in experiment [14]; 22 mm in [15]; 14 mm in [16]. Moreover, the inhibition zone (IZ) worked out at 27 mm in experiment [17], 28 mm in [19], 24 mm in [20] and 24 mm in experiment [21]. The MIC in experiment [13] worked out at 90 µg/mL (≈ 165 µM); in [18], 35 µg/mL (≈ 64.2 µM).
As for `COC(=O)[C@]12Cc3c([nH]c4ccccc34)[C@@H](c3ccc(OC)cc3)N1[C@@H]1c3c(ccc4ccccc34)OC[C@@H]1C2`, the Activity came to 48% in experiment [1], 18% in experiment [9] and 81% in experiment [10]. For the same compound, the inhibition zone (IZ) was found to be 9 mm in experiment [2]; 9 mm in experiment [3]; 17 mm in [4]; 12 mm in [5]; 12 mm in [6]; 19 mm in experiment [7]. Also, the inhibition zone (IZ) in experiment [8] is 20 mm; in experiment [11], 9 mm; in [12], 11 mm; in [14], 11 mm; in experiment [15], 18 mm; in experiment [16] it was 10 mm. Also, the inhibition zone (IZ) in experiment [17] is 20 mm; in [19], 20 mm; in experiment [20] it was 18 mm; in experiment [21] it was 16 mm. Also, the MIC was 95 µg/mL (≈ 179 µM) in [13] and 100 µg/mL (≈ 188 µM) in experiment [18].
For the compound `COC(=O)[C@]12Cc3c([nH]c4ccccc34)[C@@H](c3ccc(C)cc3)N1[C@@H]1c3ccccc3OC[C@@H]1C2`, the results for the Activity in experiment [1], in experiment [9] and in [10] were 49%, 24% and 73%, respectively. The inhibition zone (IZ) in experiment [2] was determined as 9 mm; in experiment [3], 8 mm; in [4] it was 15 mm; in [5] it was 12 mm; in [6], 12 mm; in [7] it was 19 mm. The inhibition zone (IZ) in [8] was found to be 20 mm; in experiment [11], 9 mm; in [12], 13 mm; in experiment [14], 13 mm; in experiment [15] it was 18 mm; in [16] it was 8 mm. The inhibition zone (IZ) in [17] worked out at 19 mm; in experiment [19], 18 mm; in experiment [20] it was 17 mm; in experiment [21], 16 mm. In addition, the MIC came to 80 µg/mL (≈ 172 µM) in experiment [13] and 110 µg/mL (≈ 237 µM) in [18].
As to `COC(=O)[C@]12Cc3c([nH]c4ccccc34)[C@@H](c3ccccc3)N1[C@@H]1c3c(ccc4ccccc34)OC[C@@H]1C2`, the Activity in experiment [1] was determined as 33%; in [9] it was 17%; in experiment [10], 69%. Further, the inhibition zone (IZ) stood at 9 mm in experiment [2]; 10 mm in [3]; 20 mm in [4]; 12 mm in experiment [5]; 13 mm in experiment [6]; 25 mm in [7]. For the same compound, the inhibition zone (IZ) is 24 mm in [8]; 9 mm in experiment [11]; 13 mm in experiment [12]; 12 mm in [14]; 17 mm in experiment [15]; 9 mm in [16]. Moreover, the inhibition zone (IZ) worked out at 24 mm in experiment [17], 26 mm in [19], 18 mm in [20] and 18 mm in experiment [21]. The values for the MIC in experiment [13] and in experiment [18] were 85 µg/mL (≈ 170 µM) and 30 µg/mL (≈ 59.9 µM), respectively.
